Measured values gathered from unrelated publications.
Lines come from different studies, so protocols differ.
ENAH: Protein enabled homolog (ENAH, UniProt Q8N8S7)
1-deoxy-D-xylulose 5-phosphate reductoisomerase: 1-deoxy-D-xylulose 5-phosphate reductoisomerase (Mycobacterium tuberculosis, UniProt P9WNS1)
DPP4: Dipeptidyl peptidase 4 (DPP4, Homo sapiens, UniProt P27487)
pknB: Serine/threonine-protein kinase PknB (pknB, Mycobacterium tuberculosis, UniProt P9WI81)

SMILES	target	read-out	mode	method	pH	endpoint	result
CC(=O)N[C@@H](Cc1ccccc1Cl)C(=O)N1CCC[C@H]1C(=O)N1CCC[C@H]1C(=O)N1CCC[C@H]1C(=O)N1CCC[C@H]1C(=O)N[C@H](C(=O)N[C@@H](CCC(=O)O)C(=O)N[C@@H](CC(=O)O)C(=O)N[C@@H](CCC(=O)O)C(=O)N[C@@H](C)C(N)=O)[C@@H](C)O	ENAH	binding	–	fluorescence	–	Kd	3.5 µM
CC(=O)N(O)CCC(c1ccc2c(c1)OCO2)P(=O)(O)O (stereo not shown)	1-deoxy-D-xylulose 5-phosphate reductoisomerase	enzyme activity	inhibitor	absorbance	pH 7.5	IC50	1.5 µM
CC(C)[C@H](N)C(=O)N1CCC[C@H]1C(=O)N[C@H](C(=O)N1CCC[C@H]1C(=O)N[C@@H](CO)C(=O)O)C(C)C	DPP4	enzyme activity	inhibitor	absorbance	pH 8	IC50	92.9 µM
CC(=O)N(O)CCC(c1ccc(-c2cccnc2)cc1)P(=O)(O)O (stereo not shown)	1-deoxy-D-xylulose 5-phosphate reductoisomerase	enzyme activity	inhibitor	absorbance	pH 7.5	IC50	0.8 µM
CC(C)C[C@H](NC(=O)[C@@H]1CCCN1C(=O)[C@@H](NC(=O)[C@@H]1CCCN1C(=O)[C@@H](N)C(C)C)C(C)C)C(=O)O	DPP4	enzyme activity	inhibitor	absorbance	pH 8	IC50	130 µM
CC(=O)N[C@@H](CO)C(=O)N[C@@H](Cc1ccccc1)C(=O)N[C@@H](CCC(=O)O)C(=O)N[C@@H](Cc1ccccc1)C(=O)N1CCC[C@H]1C(=O)N1CCC[C@H]1C(=O)N1CCC[C@H]1C(=O)N1CCC[C@H]1C(=O)N[C@H](C(=O)N[C@@H](CCC(=O)O)C(=O)N[C@@H](CC(=O)O)C(=O)N[C@@H](CCC(=O)O)C(=O)N[C@@H](CC(C)C)C(N)=O)[C@@H](C)O	ENAH	binding	–	fluorescence	–	Kd	13 µM
CC(C)(C)OC(=O)N1CCN(c2ccc(Nc3nccc(-c4ccccc4)n3)cc2C(F)(F)F)CC1	pknB	cell-free assay	inhibitor	–	–	Ki	> 5.9 µM
CC(C)[C@H](N)C(=O)N1CCC[C@H]1C(=O)N[C@H](C(=O)N1CCC[C@H]1C(=O)N[C@@H](CCCCN)C(=O)O)C(C)C	DPP4	enzyme activity	inhibitor	absorbance	pH 8	IC50	104 µM
CC(=O)N(O)CCC(c1cc2ccccc2o1)P(=O)(O)O (stereo not shown)	1-deoxy-D-xylulose 5-phosphate reductoisomerase	enzyme activity	inhibitor	absorbance	pH 7.5	IC50	9.6 µM
COc1cccc(-c2ccnc(Nc3ccc(N4CCN(C(=O)OC(C)(C)C)CC4)c(C(F)(F)F)c3)n2)c1	pknB	cell-free assay	inhibitor	–	–	Ki	> 5.9 µM
